Source: PubChem
In the library only some 12% were active in any assay of this set; here they are far more common.
Diaphorase act = activates diaphorase or chemically reduces, flagging diaphorase assay artifacts; Diaphorase/resazurin coupled assay, resorufin fluorescence, 16 min; hits give high values; 1 = vehicle wells, 0 = NADH-free wells; activation factor at 20 µM; 190,000 compounds, 0.005% hits; AID 1229;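 active means diaphorase activity raised at least twofold by the compound at 20 µM; inactive means activation factor below 2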
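System – purified diaphorase enzyme from Clostridium kluyveri · Input – enzyme 0.07 U/mL final · Also added – final NADH 0.114 mM, resazurin 0.1 mM · Measured by – fluorescence of resorufin, 544 nm excitation, 590 nm emission · Timing – 16 min enzyme reaction, ambient temperature · Measure – resorufin increase flagging diaphorase activators or reducers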
L major viab = inhibitors of Leishmania major promastigote growth. Leishmania major promastigotes, resazurin fluorescence viability. inhibition, % at 10 µM. 200,000 compounds, 9% hits; in the data active means inhibition above about 50%;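 further: promastigotes grown with compound for 44 hours at 28 °C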
ROMK primary = modulators of human ROMK potassium channel. 130,000 compounds, 2% hits. B-score at 10 µM. AID 1918. P48048. Tet-inducible ROMK, thallium flux fluorescence; actives lie on both sides;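 active means signal ratio slope over the read window, or its plate-corrected B-score, at least 3 SD from the plate mean, either direction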;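 further: B-score of the F/F0 ratio slope over 7 to 12 s after thallium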
Target sequence (P48048 whole entry, looked up): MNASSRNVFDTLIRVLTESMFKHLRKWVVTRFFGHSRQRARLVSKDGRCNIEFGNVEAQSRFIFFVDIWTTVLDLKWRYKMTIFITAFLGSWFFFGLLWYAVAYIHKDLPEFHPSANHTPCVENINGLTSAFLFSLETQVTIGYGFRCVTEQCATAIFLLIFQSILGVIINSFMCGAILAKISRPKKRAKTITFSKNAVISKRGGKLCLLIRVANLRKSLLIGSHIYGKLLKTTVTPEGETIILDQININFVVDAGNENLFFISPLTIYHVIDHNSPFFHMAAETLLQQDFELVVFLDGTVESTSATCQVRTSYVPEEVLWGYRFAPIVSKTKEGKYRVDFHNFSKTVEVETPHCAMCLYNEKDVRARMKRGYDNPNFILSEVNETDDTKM
KCC2 mod = modulates chloride dependent transport by human KCC2 | Q9H2X9 | KCC2 cells, thallium flux FluoZin-2 fluorescence | B-score of Tl+ flux slope (higher = more flux/activation; lower = inhibition) at 10 µM | 190,000 compounds, 2.2% hits | AID 1456;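 active means thallium flux slope and its plate-corrected score both differing from the plate sample mean at a set confidence after two filtering rounds, in either direction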;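 further: slope of fluorescence scaled to starting intensity during 10 to 20 s after thallium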
Diaphorase inh = counter-screen for diaphorase-based assays: diaphorase inhibitors and chemical oxidizers; diaphorase resazurin-to-resorufin fluorescence, NADH, 16 min; bacterial (C. kluyveri) enzyme, not human; inhibition, % at 20 µM; 190,000 compounds, 0.69% hits; AID 1217;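 active means primary screen inhibition at 20 µM above a set limit, cut at about 50% in these data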;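 further: plate controls were DMSO with full reaction for no effect and wells lacking NADH for full effect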
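Assay system – diaphorase enzyme from Clostridium kluyveri · Amount – diaphorase 0.14 U/mL (working solution) · Times – reaction incubation of 16 min at room temperature · Controls – No-NADH positive control and DMSO neutral control · Signal – resorufin fluorescence 544/590 nm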
WT yeast gro inh = growth inhibition of WT yeast, mitochondrial fusion screen; mitochondrial fusion phenotypic screen, WT strain; inhibition, % at 10 µM; 190,000 compounds, 2.1% hits; in the data active means inhibition above about 58%; tested in S. cerevisiae
* marks the source's active call; other numbers are inactive results; i = inactive; . = no result given.

SMILES	Diaphorase act	L major viab	ROMK primary	KCC2 mod	Diaphorase inh	WT yeast gro inh
O=C(C1=C[C@@H](c2ccc(Br)cc2)C[C@@H](OCc2ccc(CO)cc2)O1)N1CCN(Cc2ccc3c(c2)OCO3)CC1	0.6	56.4*	.	-1.16	40.4	25.0
N=c1n(Cc2ccccc2)c2ccccc2n1CC(O)COc1ccccc1 (stereo not given)	0.9	100.4*	.	0.0781	6.0	32.2
Cc1ccc(C(=O)NCCSC2CCCCC2)cc1S(=O)(=O)Nc1ccccc1	0.7	97.2*	.	.	25.6	7.6
C=CCc1cc(Cl)ccc1OCCOCCN(C)C	0.9	100.1*	-1.02	-0.289	7.9	24.6
COCCCNC(=O)c1cc2c(=O)n3cc(C)ccc3nc2nc1NCC1CCCO1 (stereo not given)	1	5.6	.	0.168	3.6	6.9
COc1cccc(-n2c(CN3CCN(c4ccccc4)CC3)nc3ccc([N+](=O)[O-])cc3c2=O)c1	0.9	63.3*	0.736	0.29	11.2	26.9
COc1ccc(NC(=O)CCC(=O)N(Cc2ccc(OC)c(OC)c2)c2nccs2)cc1	0.7	54.3*	.	0.993	28.4	-1.3
O=C(NCCc1nnc2ccc(NCc3ccc(Cl)cc3)nn12)c1ccccc1	0.9	-11.3	0.0263	-0.017	9.5	2.3
C/C(=N/N=C/c1ccc(N(C)C)cc1)c1ccccc1	1	80.3*	.	-0.00044	0.2	-1.7
O=C1C2C3C=CC(CC3)C2C(=O)N1/N=C/c1ccccc1O (stereo not given)	1.1	-1.9	0.481	-0.185	-9.3	-12.0
O=C(NNC(=O)c1ccc(F)cc1F)c1ccc2c(c1)OCO2	0.9	-6.1	1.69	0.374	12.9	-0.6
C[n+]1c2n(c3ccccc31)N=C(c1ccc(Cl)cc1)CS2	1	85.6*	.	.	4.6	21.1
CC(C)c1ccc2[nH]c(O)c(N=NC(=O)c3cccc(S(=O)(=O)N4CCCCC4)c3)c2c1	0.7	98.8*	.	-0.514	34.5	1.8
COc1ccc(NC(=O)Cn2c(=O)n(-c3ccccc3)c(=O)c3oc4ccccc4c32)c(OC)c1	1.1	61.0*	1.69	-0.491	-10.2	-0.7
CN(Cc1cccs1)CC(O)COCc1ccco1 (stereo not given)	1	-0.9	.	0.0787	-0.8	-10.0
CCC(CC)COC(=O)C(C#N)c1nc2ccccc2nc1N1CCN(CC)CC1 (stereo not given)	0.8	100.5*	.	.	21.0	58.5
O=C(COc1ccccc1/C=C1/NC(=O)NC1=O)Nc1ccccc1	0.9	-3.9	.	0.0238	9.1	-11.2
Cc1cc(=O)oc2cc(NC(=O)C3CCCC3)ccc12	1	100.5*	0.579	0.142	2.9	2.8
CSc1ccc(-c2nc(CN3CCCCC3c3cccnc3)c(C)o2)cc1 (stereo not given)	1	50.8*	.	.	-2.8	16.9
COc1ccc(-c2nn3c(-c4ccco4)nnc3s2)cc1OC	0.9	88.4*	.	-0.938	14.9	-1.5
O=C(c1ccc(Cn2c(=O)[nH]c3ccccc3c2=O)cc1)N1CCN(c2ccc(F)cc2)CC1	0.8	91.5*	-0.176	.	22.6	8.4
COc1ccc(S(=O)(=O)N2CCOCC2)cc1NC(=O)CN(C)Cc1c(F)cccc1Cl	0.9	18.8	-0.365	-3.47	9.4	31.7
C=CCOc1ccc(C2CC(C)=NN2c2ccccc2)cc1 (stereo not given)	0.8	-6.0	-0.465	-1.45	18.0	26.6
CCOc1c2ccc(C(=O)NCC34CC5CC(CC(C5)C3)C4)cc2nn1CC	0.9	85.5*	0.503	0.511	13.9	8.9
COc1ccc(OCC(O)Cn2c(=N)n(CCN3CCOCC3)c3ccccc32)cc1 (stereo not given)	0.9	-4.8	0.195	0.0735	6.0	3.1
SMILES	Diaphorase act	L major viab	ROMK primary	KCC2 mod	Diaphorase inh	WT yeast gro inh
CCCCNc1c(NC(C)=O)c(=O)oc2ccccc12	0.9	0.4	0.272	-0.0699	5.8	0.5
COc1ccc(Nc2nnc(SCc3cn4c(C)cccc4n3)s2)cc1	0.9	-1.8	.	-1.19	14.1	8.8
CCc1ccc2c(c1)C(c1ccc([N+](=O)[O-])cc1)=NNC(c1ccc(F)cc1)=N2	1	4.7	.	.	4.1	7.3
S=C1NC2(CCCC2)N=C1c1ccccc1	0.9	2.8	-1.82	2.27	14.1	11.3
O=C(Cc1cccs1)NCc1ccco1	0.9	-0.2	.	0.0109	5.3	-9.4
COc1ccc(N=C2SC(CC(=O)Nc3ccccc3)C(=O)N2CCN2CCOCC2)cc1 (stereo not given)	0.9	55.7*	-0.00667	-0.889	14.1	2.4
COc1ccc(N=C2C(=O)N3c4c(cccc42)C(C)=CC3(C)C)cc1	0.8	97.1*	.	-1.04	16.6	-11.2
C(=N\N1CCN(C2c3ccccc3-c3ccccc32)CC1)/c1cccnc1	0.9	19.5	.	-0.605	9.4	40.3
O=C(O)CNS(=O)(=O)c1ccc2c(c1)CCCC2	0.9	-5.1	0.808	0.515	10.8	0.5
CCc1ccc2c(c1)C1(NN=C(c3ccc(C)cc3)S1)C(=O)N2 (stereo not given)	1.1	98.7*	.	-0.144	-15.0	3.8
S=C(NCCc1ccccn1)Nc1ccc(Cl)cc1Cl	1.1	3.5	-1.24	-0.076	-6.8	13.9
CN(C)c1cccc(C(=O)N/N=C/c2ccsc2)c1	0.9	-9.7	0.0265	1.09	13.9	-13.8
COC(=O)C1CCCN1C(=O)COc1ccc(Cl)cc1Br (stereo not given)	1.1	-8.6	-0.0104	-0.83	-5.8	-1.3
Cc1cc(C)n2nc(C(=O)OCC(=O)c3c[nH]c4ccccc34)nc2n1	1	-6.0	1.45	-0.141	2.3	0.0
COc1ccc(CNCCC2(C(C)C)CCOC(C)(C)C2)cc1 (stereo not given)	.	.	.	0.29	.	.
COc1ccccc1NC(=O)N1CCN(c2ccnc3cc(Cl)ccc23)CC1	.	.	-1.23	i	.	.
CCCN(CCO)Cc1cccc(Oc2ccccc2)c1	1	97.2*	.	0.136	-1.4	-2.4
Clc1cccc(-c2cc3nc4c(c(N5CCNCC5)n3n2)CCCC4)c1	1	100.5*	.	0.756	-3.8	41.3
O=C(Nc1ccc(Cc2ccncc2)cc1)c1cc([N+](=O)[O-])ccc1N1CCOCC1	0.8	-2.0	.	-2.1	21.3	-11.6
Oc1c(N=NC(=S)Nc2ccccc2F)c2ccccc2n1Cc1ccccc1Cl	0.9	84.2*	-0.781	3.81	5.2	4.5
